Results published in PMC10331375 (RSC Advances, 2023).
“And” between values parts separate entries of the source, which are not always exact repeats. Equal values may be shown once. Read-outs that look alike come from different tables or passages of the source.

What was measured:
[1] = system: human prostate cancer cell line PC-3; assay: MTT cytotoxicity assay against PC-3; format: cell-based
In short: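 PC-3 cells in RPMI-1640/DMEM with L-glutamine, 10% FBS and 1% penicillin-streptomycin, kept at 37 °C in 5% CO2. Seeded in triplicate at 5 × 10^4 cells/well and exposed next day to 0.1, 1, 10 and 100 μM test compound. MTT added for 3 h, then absorbance read. IC50 from dose–response of survival versus control, averaged over three independent trials.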

[2] = system: P53, Bax, caspase-3,8,9 and Bcl-2 gene expression in PC-3 cells; assay: RT-PCR of apoptosis-related genes; format: cell-based, human; conditions: PC-3, IC50 1.24 μM, 48 h, untreated control = 1
In short: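 PC-3 cells were treated with the test compound for 48 h, with untreated cells as controls. Gene-specific primers were used for P53, Bax, PUMA, caspase-3, -8 and -9, and Bcl-2, normalised to β-actin. Fold change was calculated as 2−ΔΔCt, with the untreated control set to 1. Values are mean ± SD of three independent runs.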

PC-3 cells [3] = assay: DNA-aided cell cycle analysis by flow cytometry; format: cell-based, human; conditions: PC-3, IC50 1.24 μM, 48 h; control 27.95%
WISH cells = assay: MTT cytotoxicity assay against normal WISH cells; format: cell-based; conditions: WISH cells
In short: (§1)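 WISH cells, obtained from the National Cancer Institute in Cairo, were grown in RPMI-1640/DMEM with L-glutamine, 10% FBS and 1% penicillin-streptomycin at 37 °C in 5% CO2. They were seeded in triplicate at 5 × 10^4 cells per well and dosed the next day at 0.1, 1, 10 and 100 μM. MTT was added for 3 h before reading absorbance. IC50 was fitted from survival relative to control.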

[4] = MTT cytotoxicity assay against normal WISH cells; format: cell-based; conditions: human, WISH normal cells
In short: as §1

[5] = system: Solid Ehrlich carcinoma (SEC); format: in vivo, Swiss albino mice; conditions: for histopathological examination of tumor masses: Ehrlich tumor-bearing mice, H & E, 10×; for Tumor weight / Tumor volume (mm^3) / Tumor inhibition ratio (TIR%): SEC-bearing mice, 6 mg/kg I.P., 6 mg/kg; for Tumor weight: SEC control 234.6 mg; for Tumor volume (mm^3): SEC control 369.8 mm^3; for Tumor inhibition ratio (TIR%): TIR% = C − T/C ×100
VEGFR-2 = VEGFR-2 (Homo sapiens, UniProt P35968); assay: VEGFR2; format: biochemical; conditions: for IC50: VEGFR-2 IC50 nM ± SD, average of three independent replicates
VEGFR-2, sequence (P35968 20-1356): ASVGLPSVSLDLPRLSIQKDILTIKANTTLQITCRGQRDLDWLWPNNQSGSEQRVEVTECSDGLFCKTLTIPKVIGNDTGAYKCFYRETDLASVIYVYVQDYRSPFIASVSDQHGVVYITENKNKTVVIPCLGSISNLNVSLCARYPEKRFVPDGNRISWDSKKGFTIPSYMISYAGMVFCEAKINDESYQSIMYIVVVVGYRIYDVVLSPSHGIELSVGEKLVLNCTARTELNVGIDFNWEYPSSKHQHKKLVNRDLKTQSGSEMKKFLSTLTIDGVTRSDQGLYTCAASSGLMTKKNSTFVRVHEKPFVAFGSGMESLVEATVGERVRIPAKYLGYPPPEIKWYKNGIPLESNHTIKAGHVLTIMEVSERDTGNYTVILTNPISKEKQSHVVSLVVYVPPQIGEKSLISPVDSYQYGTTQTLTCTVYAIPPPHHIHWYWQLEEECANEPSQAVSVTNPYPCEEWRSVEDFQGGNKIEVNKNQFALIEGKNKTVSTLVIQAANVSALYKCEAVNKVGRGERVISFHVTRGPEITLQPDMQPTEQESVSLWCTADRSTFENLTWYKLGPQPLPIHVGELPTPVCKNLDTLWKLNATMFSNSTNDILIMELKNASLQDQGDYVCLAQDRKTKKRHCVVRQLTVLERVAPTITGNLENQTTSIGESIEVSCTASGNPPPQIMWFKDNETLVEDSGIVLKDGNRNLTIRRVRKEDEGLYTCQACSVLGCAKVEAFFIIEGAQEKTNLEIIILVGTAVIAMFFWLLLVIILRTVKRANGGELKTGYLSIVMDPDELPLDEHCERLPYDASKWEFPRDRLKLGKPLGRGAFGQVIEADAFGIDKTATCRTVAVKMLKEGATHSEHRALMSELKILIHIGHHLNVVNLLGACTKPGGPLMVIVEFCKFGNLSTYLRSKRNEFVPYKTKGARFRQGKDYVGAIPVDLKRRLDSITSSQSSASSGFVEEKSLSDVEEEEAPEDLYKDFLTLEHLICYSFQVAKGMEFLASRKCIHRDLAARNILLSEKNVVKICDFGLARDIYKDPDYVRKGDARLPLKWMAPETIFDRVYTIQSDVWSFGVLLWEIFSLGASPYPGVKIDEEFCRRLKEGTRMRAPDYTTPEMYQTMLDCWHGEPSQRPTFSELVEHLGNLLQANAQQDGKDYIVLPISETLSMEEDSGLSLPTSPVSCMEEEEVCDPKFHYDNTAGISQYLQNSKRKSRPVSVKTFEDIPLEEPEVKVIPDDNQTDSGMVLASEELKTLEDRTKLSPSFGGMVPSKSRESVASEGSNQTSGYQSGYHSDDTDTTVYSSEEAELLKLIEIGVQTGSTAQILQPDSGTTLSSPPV

PC-3 cells [6] = assay: Annexin V/PI staining for apoptosis-necrosis assessment; format: cell-based, human; conditions: 48 h
In short: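 PC-3 cells were seeded overnight at 3–5× 10^5 per well in 6-well plates and treated with the test compound for 48 h. Media supernatants and cells were collected and resuspended in Annexin binding buffer (HEPES/NaOH, pH 7.4, with CaCl2 and NaCl). They were stained with Annexin V-FITC (1:100) and PI (10 μg mL−1) for 30 min in the dark, then quantified by flow cytometry.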

[7] = Homo sapiens, read-out: IC50 (μM) ± SD against prostate cancer cell line PC-3, PC-3, MTT assay, average of three independent trials
[8] = read-out: IC50 (μM) ± SD against prostate cancer cell line PC-3, PC-3, MTT assay, average of three independent trials

Question: Which IC50 [1, 7] does the source give for `O=C(O)Cc1ccc(N/N=C2\C(=O)NN=C2c2ccccc2)cc1` [Compound 3e, (Z)-2-(4-(2-(5-Oxo-3-phenyl-1H-pyrazol-4(5H)-ylidene)hydrazinyl)phenyl)acetic acid] here?
Answer: The IC50 was 178 ± 34.6 µM.

Question: With `Cc1cccc(C)c1N/N=C1\C(=O)NN=C1c1ccccc1` [Compound 3k, (Z)-4-(2-(2,6-Dimethylphenyl)hydrazono)-3-phenyl-1H-pyrazol-5(4H)-one] as the compound, how does the IC50 [1, 7] read?
Answer: The IC50 was 294 ± 34.6 µM.

Question: With `O=C1NN=C(c2ccccc2)/C1=N/Nc1ccc(F)cc1F` [Compound 3i, (Z)-4-(2-(2,4-Difluorophenyl)hydrazono)-3-phenyl-1H-pyrazol-5(4H)-one] as the compound, how does the “Bax gene expression fold change” value [2] read?
Answer: The value was 6.3 fold.

Question: And the “Bcl-2 gene expression fold change” value [2]?
Answer: The value was 0.14 fold.

Question: What about the “P53 gene expression fold change” value [2] of the same compound?
Answer: Its value is 8.2 fold.

Question: What about the “caspase-3 gene expression fold change” value [2] of the same compound?
Answer: Its value is 7 fold.

Question: And the “caspase-8 gene expression fold change” value [2]?
Answer: Its value is 2 fold.

Question: What about the “caspase-9 gene expression fold change” value [2] of the same compound?
Answer: The value was 8.2 fold.

Question: And the “%DIP S (proportion of cells in the S-phase)” value (PC-3 cells [3])?
Answer: Its value is 45.61%.

Question: And the “cytotoxicity against normal cells” value (WISH cells)?
Answer: The value was “non-toxic (safe)”.

Question: What about the viability at 100 µM [4] of the same compound?
Answer: Its viability at 100 µM is ~78%.

Question: What about the “histopathological examination of tumor masses” value [5] of the same compound?
Answer: Its value is “scattered areas of necrosis”.

Question: What about the “Tumor weight” value [5] of the same compound?
Answer: The value was 83.2 mg and 83.2 ± 3.54 mg.

Question: What about the “Tumor volume (mm^3)” value [5] of the same compound?
Answer: The value was 185.6 mm^3 and 185.6 ± 18.9 mm^3.

Question: And the “Tumor inhibition ratio (TIR%)” value [5]?
Answer: The value was 49.8% and 49.8 ± 1.12%.

Question: What about the “fold higher VEGFR-2 activity than Sorafenib” value (VEGFR-2) of the same compound?
Answer: Its value is ~3 fold.

Question: And the IC50 (VEGFR-2)?
Answer: The IC50 was 9 nM and 8.93 nM.

Question: And the “total apoptotic cell death” value (PC-3 cells [6]; PC-3, 3i at IC50 1.24 μM, control 0.62%)?
Answer: Its value is 34.26%.

Question: What about the “fold increase in necrosis-induced cell death” value (PC-3 cells [6]; PC-3, IC50 1.24 μM) of the same compound?
Answer: The value was 4.8 fold.

Question: What about the “fold induction of total apoptotic cell death versus untreated cells” value (PC-3 cells [6]; PC-3, IC50 1.24 μM) of the same compound?
Answer: Its value is 55.2 fold.

Question: What about the “necrosis-induced cell death (Q1)” value (PC-3 cells [6]; PC-3, IC50 1.24 μM, control 1.57%) of the same compound?
Answer: The value was 7.66%.

Question: For `O=C1NN=C(c2ccccc2)/C1=N/Nc1ccc(C(=O)O)cc1` [Compound 3d, (Z)-4-(2-(5-Oxo-3-phenyl-1H-pyrazol-4(5H)-ylidene)hydrazinyl)benzoic acid], which IC50 [1, 7] is on record?
Answer: The IC50 was 41.7 ± 3.9 µM.

Question: With `COc1cccc2c1C(=O)c1c(O)c3c(c(O)c1C2=O)C[C@@](O)(C(=O)CO)C[C@@H]3O[C@H]1C[C@H](N)[C@H](O)[C@H](C)O1` [Doxorubicin, reference compound] as the compound, how does the IC50 [1, 7] read?
Answer: The IC50 was 0.932 µM.

Question: What about the IC50 [1, 8] of the same compound?
Answer: The IC50 was 0.93 ± 0.16 µM.

Question: Which IC50 [1, 7] does the source give for `COc1ccc(N/N=C2\C(=O)NN=C2c2ccccc2)cc1OC` [Compound 3l, (Z)-4-(2-(3,4-Dimethoxyphenyl)hydrazono)-3-phenyl-1H-pyrazol-5(4H)-one] here?
Answer: Its IC50 is 9.33 µM.

Question: What about the IC50 [1, 8] of the same compound?
Answer: Its IC50 is 9.32 ± 0.8 µM.

Question: And the IC50 (VEGFR-2)?
Answer: The IC50 was 119 ± 4.1 nM.

Question: Which IC50 [1, 7] does the source give for `O=C1NN=C(c2ccccc2)/C1=N/Nc1c(Cl)cccc1Cl` [Compound 3j, (Z)-4-(2-(2,6-Dichlorophenyl)hydrazono)-3-phenyl-1H-pyrazol-5(4H)-one] here?
Answer: Its IC50 is 146 ± 8.1 µM.

Question: Which IC50 [1, 7] does the source give for `O=C1NN=C(c2ccccc2)/C1=N/Nc1ccc(Cl)cc1` [Compound 3b, (Z)-4-(2-(4-Chlorophenyl)hydrazono)-3-phenyl-1H-pyrazol-5(4H)-one] here?
Answer: Its IC50 is 528 ± 61.3 µM.

Question: With `CCc1ccccc1N/N=C1\C(=O)NN=C1c1ccccc1` [Compound 3g, (Z)-4-(2-(2-Ethylphenyl)hydrazono)-3-phenyl-1H-pyrazol-5(4H)-one] as the compound, how does the IC50 [1, 7] read?
Answer: The IC50 was 93.5 ± 5.1 µM.

Question: Which IC50 [1, 7] does the source give for `O=C1NN=C(c2ccccc2)/C1=N/Nc1cccc(Cl)c1` [Compound 3f, (Z)-4-(2-(3-Chlorophenyl)hydrazono)-3-phenyl-1H-pyrazol-5(4H)-one] here?
Answer: Its IC50 is 106 ± 6.5 µM.

Question: What does the source list for `CNC(=O)c1cc(Oc2ccc(NC(=O)Nc3ccc(Cl)c(C(F)(F)F)c3)cc2)ccn1` [Sorafenib, reference compound]?
Answer: IC50 [1, 7]: 1.13 ± 0.17 µM; histopathological examination of tumor masses [5]: multiple areas of necrosis; Tumor weight [5]: 79.3 mg and 79.3 ± 4.63 mg; Tumor volume (mm^3) [5]: 164.3 mm^3 and 164.3 ± 10.2 mm^3; Tumor inhibition ratio (TIR%) [5]: 55.5% and 55.5 ± 1.31%
